Results as given in ChEMBL document CHEMBL3352266.
Calls of active or inactive are those of the source. The calls are words filed in the database; no cut-off is given here.

Assays:
[1] = molecular target: T1, Myeloperoxidase (Homo sapiens, UniProt P05164); assay: Inhibition of myeloperoxidase (unknown origin) assessed as reduction in enzymatic hypochlorous acid production by spectrophotometry based taurine chlorination assay; type: single protein
T1 sequence (P05164 whole entry): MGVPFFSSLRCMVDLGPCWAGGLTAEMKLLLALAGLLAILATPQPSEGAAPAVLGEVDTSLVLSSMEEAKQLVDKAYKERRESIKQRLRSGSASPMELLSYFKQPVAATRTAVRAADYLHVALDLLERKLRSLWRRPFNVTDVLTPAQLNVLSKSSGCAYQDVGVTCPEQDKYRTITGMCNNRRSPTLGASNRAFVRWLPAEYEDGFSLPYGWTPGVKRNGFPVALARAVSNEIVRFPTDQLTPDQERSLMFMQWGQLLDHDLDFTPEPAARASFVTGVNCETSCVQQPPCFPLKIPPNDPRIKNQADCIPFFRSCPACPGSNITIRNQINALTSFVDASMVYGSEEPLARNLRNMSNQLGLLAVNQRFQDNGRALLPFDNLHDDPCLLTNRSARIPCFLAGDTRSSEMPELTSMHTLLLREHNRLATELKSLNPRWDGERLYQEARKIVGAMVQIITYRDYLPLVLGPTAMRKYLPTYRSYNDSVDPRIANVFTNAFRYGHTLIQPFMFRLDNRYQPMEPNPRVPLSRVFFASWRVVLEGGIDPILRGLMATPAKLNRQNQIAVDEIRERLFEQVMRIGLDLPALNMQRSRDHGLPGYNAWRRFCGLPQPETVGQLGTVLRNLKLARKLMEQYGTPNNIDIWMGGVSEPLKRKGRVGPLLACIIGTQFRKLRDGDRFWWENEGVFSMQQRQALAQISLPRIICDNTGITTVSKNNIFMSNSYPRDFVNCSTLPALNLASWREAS
How it was run: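 Started with 40 μM H2O2 and stopped after 5 min with catalase. Developed with an equal volume of 500 uM TMB and 100 μM NaI in 300 mM acetate, pH 5.4. Absorbance read at 650 nm. IC50 given as mean of ≥3 trials ± SD.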

[2] = molecular target: T2, Myeloperoxidase (Homo sapiens) (UniProt P05164); assay: Inhibition of myeloperoxidase (unknown origin) assessed as reduction in H2O2 consumption by H2O2-specific electrode based assay
T2 sequence (whole entry): T1 sequence (P05164 whole entry)
How it was run: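 An H2O2-specific electrode sat in a continuously stirred vessel holding 30 μM H2O2, 154 mM NaCl and varied inhibitor concentrations in 10 mM phosphate buffer, pH 7.4. H2O2 concentration was followed in real time to derive IC50.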

SMILES | IC50 [1] [µM] | inhibition [2]
CCCCCCCCn1nc2ccccc2c1OC | > 10 | 
C#Cc1ccc(-n2nc3ccccc3c2OC)cc1 | 1.1 | 
c1c2c(cc3c4n(nc13)CCS4)OCO2 | 0.087 | Active
c1ccc2c3n(nc2c1)CCS3 | 0.094 | Active
CCCCn1nc2ccccc2c1OCC | 0.807 | Active
COc1c2ccccc2nn1-c1cccc(Cl)c1 | 4.77 | 
CCCCn1nc2ccccc2c1OC | 0.91 | Active
CCOc1c2ccccc2nn1C(C)C | 0.722 | Active
c1c2c(cc3c4n(nc13)CCCS4)OCO2 | 0.14 | Active
COc1c2ccccc2nn1-c1ccccc1 | 2.03 | 
c1ccc2c(c1)COc1c3ccccc3nn1-2 | 4.15 | 
CCCCCCCCn1[nH]c2ccccc2c1=O | > 10 | 
CCCCCn1nc2ccccc2c1OC | 3.88 | 
COc1c2ccccc2nn1-c1ccc(I)cc1 | 2 | 
CC1(C)COc2c3ccccc3nn21 | 1.03 | 
COc1c2ccccc2nn1C(C)C | 0.704 | Active
CCCCCCCCn1nc2ccccc2c1OCC | > 10 | 
CC1COc2c3ccccc3nn21 (configuration not stated) | 0.9 | Active
COc1c2cc3c(cc2nn1C(C)C)OCO3 | 0.711 | Active
c1c2c(cc3c4n(nc13)CCCO4)OCO2 | 0.403 | Active
COc1c2ccccc2nn1CCCCCO | 1.54 | 
COc1c2ccccc2nn1-c1cccc(I)c1 | 1.66 | 
COCCn1nc2ccccc2c1OC | 1.08 | 

The remaining lines, values ahead:

IC50 [1] [µM] | inhibition [2] | SMILES
0.359 | Active | c1ccc2c3n(nc2c1)CCCO3
0.792 | Active | CCCCn1[nH]c2ccccc2c1=O
0.213 | Active | c1ccc2c3n(nc2c1)CCCS3
> 10 |  | CC(=O)OCC(C)n1c(=O)c2ccccc2n1C(C)=O (configuration not stated)
2.12 |  | CC(=O)OCC(C)n1[nH]c2ccccc2c1=O (configuration not stated)
> 10 |  | CC(C)n1c(=O)c2ccccc2n1S(C)(=O)=O
1.95 |  | O=c1c2ccccc2[nH]n1CCCO
2.47 |  | O=c1c2ccccc2[nH]n1CCO
> 10 |  | CC(CBr)n1c(=O)c2ccccc2n1CC(=O)N1CCOCC1 (configuration not stated)
> 10 |  | CC(=O)n1c2ccccc2c(=O)n1C(C)C
> 10 |  | CC(CCl)n1c(=O)c2ccccc2n1S(C)(=O)=O (configuration not stated)
> 10 |  | CC(C)n1c(=O)c2ccccc2n1CC(=O)N1CCOCC1
1.4 |  | COCCOc1c2ccccc2nn1C(C)C
0.66 | Active | CC(C)n1[nH]c2ccccc2c1=O
1.79 |  | COc1c2ccccc2nn1CCCCO
